Measured values from different studies.
Compare with care: the assays were run in different laboratories.
Target: NUAK family SNF1-like kinase 1 (NUAK1, Homo sapiens, UniProt O60285)
One construct used (O60285 1-661): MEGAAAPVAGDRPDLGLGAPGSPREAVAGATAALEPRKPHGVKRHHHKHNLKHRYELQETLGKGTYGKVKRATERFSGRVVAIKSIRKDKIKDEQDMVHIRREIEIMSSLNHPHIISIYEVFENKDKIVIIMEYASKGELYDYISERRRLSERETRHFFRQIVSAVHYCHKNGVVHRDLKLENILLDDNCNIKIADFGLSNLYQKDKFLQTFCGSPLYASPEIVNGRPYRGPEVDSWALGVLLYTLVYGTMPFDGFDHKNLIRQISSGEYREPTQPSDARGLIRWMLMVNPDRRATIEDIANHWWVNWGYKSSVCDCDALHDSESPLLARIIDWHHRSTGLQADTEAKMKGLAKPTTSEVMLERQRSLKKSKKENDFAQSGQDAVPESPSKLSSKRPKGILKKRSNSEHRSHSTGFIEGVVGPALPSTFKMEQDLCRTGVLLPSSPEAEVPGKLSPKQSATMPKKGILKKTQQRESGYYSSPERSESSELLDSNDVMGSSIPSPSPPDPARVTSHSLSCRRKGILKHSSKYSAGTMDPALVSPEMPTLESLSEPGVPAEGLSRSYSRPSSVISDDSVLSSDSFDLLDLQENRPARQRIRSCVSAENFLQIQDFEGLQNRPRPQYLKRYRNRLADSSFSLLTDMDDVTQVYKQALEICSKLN

Nc1ncnc2occ(-c3ccc(NC(=O)Nc4cc(C(F)(F)F)ccc4F)cc3)c12  remaining signal (cell-free assay, inhibitor; 20 µM): 70%
NS(=O)(=O)c1ccc(CNc2ccnc(Nc3cccc(CN4CCOCC4)c3)n2)cc1  remaining activity (enzyme activity, inhibitor, radiometric; 1 µM): 79%
CN(C)C(=O)Cn1cc(-c2nc(C3(c4ccc(-c5cnc(N)nc5)cc4)CC3)no2)cn1  remaining binding (cell-free assay, competition with immobilised ligand; 1 µM): 82%
CNC(=O)c1cc(Oc2ccc(NC(=O)Nc3ccc(Cl)c(C(F)(F)F)c3)cc2)ccn1  inhibition (enzyme activity, inhibitor; 10 µM): 2%
CN(C)C1CCN(CC#Cc2nn(C3CCCC3)c3nc(NCc4ccccc4)ncc23)C1 (stereo not drawn)  inhibition (enzyme activity, inhibitor, FRET; 10 µM): 48%
CNCc1ccccc1-c1csc([C@@H](C)Nc2nc(C)nc3cc(OC)c(OC)cc23)c1  remaining binding (cell-free assay, competition with immobilised ligand; 1 µM): 97%
O=C1Nc2ccc(Cl)cc2C1=Cc1cc(Cl)c(O)c(Cl)c1  remaining signal (cell-free assay; 0.5 µM): 72.5%
Cc1ccc(Nc2nccc(N(C)c3ccc4c(C)n(C)nc4c3)n2)cc1S(N)(=O)=O  inhibition (enzyme activity, inhibitor; 0.3 µM): 14%
O=C1NC(c2ccccn2)Sc2ccccc21 (stereo not drawn)  remaining binding (cell-free assay, competition with immobilised ligand; 1 µM): 95%
Cc1ccc(NC(=O)c2ccc(C)c(C(F)(F)F)c2)cc1C#Cc1nn(C2CCC(O)CC2)c2ncnc(N)c12 (stereo not drawn)  remaining signal (cell-free assay; 10 µM): 108%
CN(c1nccc(-c2cnn3ncccc23)n1)C1CC1  remaining signal (cell-free assay; 1 µM): 93%
FC(F)c1nc2ccccc2n1-c1nc(N2CCOCC2)nc(N2CCOCC2)n1  remaining activity (enzyme activity, inhibitor; 10 µM): 90%
COc1cc2c(Nc3ccc(Br)cc3F)ncnc2cc1OCC1CCN(C)CC1  remaining signal (cell-free assay; 0.5 µM): 92.7%
O=C(NCCCNc1ccnc(Nc2cccc(NC(=O)N3CCCC3)c2)n1)C1CCC1  remaining activity (enzyme activity, inhibitor, radiometric; 1 µM): 87%
CC/C(=N\NC(=O)NCc1cccc(O)c1)c1ccc(O)c(C)c1O  inhibition (enzyme activity, inhibitor; 0.1 µM): -2.5%
O=C(NCCCNc1nc(Nc2cccc(NC(=O)N3CCCC3)c2)ncc1I)c1cccs1  remaining activity (enzyme activity, inhibitor, radiometric; 1 µM): 2%
c1ccc(N2CCN(Cc3nc4ccccc4[nH]3)CC2)nc1  remaining binding (binding, competition with immobilised ligand; 1 µM): 89%
O=C(NCCCNc1nc(Nc2cccc(NC(=O)N3CCCC3)c2)ncc1Br)C1CCC1  remaining activity (enzyme activity, inhibitor, radiometric; 1 µM): 0%
N#CCCc1ccc2c(c1)-c1[nH]c3ccc([N+](=O)[O-])cc3c1CC(=O)N2  remaining signal (cell-free assay; 0.5 µM): 14.1%
CN([C@@H]1CCc2c(CC(=O)O)c3ccccc3n2C1)S(=O)(=O)c1ccc(F)cc1  remaining binding (cell-free assay, competition with immobilised ligand; 1 µM): 100%
c1cc(CN2CCOCC2)cc(Nc2nccc(NCCc3cnc[nH]3)n2)c1  remaining activity (enzyme activity, inhibitor, radiometric; 1 µM): 14%
NS(=O)(=O)c1cc(NC(=O)C2(c3ccccc3Cl)CC2)ccc1Oc1cccc(Cl)c1  remaining binding (cell-free assay, competition with immobilised ligand; 1 µM): 95%
Cc1nn(CC(F)(F)F)cc1Nc1ncc(C2CC2)c(NCCc2c[nH]cn2)n1  remaining activity (enzyme activity, inhibitor, radiometric; 1 µM): 73%
N#Cc1ccc(Nc2ccc3[nH]c(=O)[nH]c3c2)c(Cl)c1  remaining binding (cell-free assay, competition with immobilised ligand; 1 µM): 100%
Cc1nn(CC(F)(F)F)cc1Nc1ncc(Br)c(NCc2ccc(S(N)(=O)=O)cc2)n1  remaining activity (enzyme activity, inhibitor, radiometric; 1 µM): 58%
CO[C@H]1CC[C@H](CNc2ccc(S(=O)(=O)NC(=O)c3ccc(N4CCN(CC5=C(c6ccc(Cl)cc6)CC(C)(C)CC5)CC4)cc3Oc3cnc4[nH]ccc4c3)cc2[N+](=O)[O-])CC1  remaining binding (cell-free assay, competition with immobilised ligand; 1 µM): 100%
c1cc(CN2CCOCC2)cc(Nc2ncc(C3CC3)c(NCCc3c[nH]cn3)n2)c1  remaining activity (enzyme activity, inhibitor, radiometric; 1 µM): 6%
